In ChEMBL document CHEMBL1142655, “Cytotoxicity of cis-platinum(II) conjugate models. The effect of chelating arms and leaving groups on cytotoxicity: a quantitative structure-activity relationship approach” (J Med Chem, 2005) one finds IC50 data, which are given here for four substances.

pIC50: −log10 of the molar value.

The test system of experiment [1] is A2780. Briefly: Inhibitory concentration against human A2780 ovarian adenocarcinoma cell line. Type of experiment: functional, cell-based. The gist of the method: (§1)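 Cells kept in RPMI1640 with 10% fetal calf serum, 2 mM L-glutamine and 1% antibiotics at 37 °C, 5% CO2. Cp8 subline was derived by chronic cisplatin exposure. 1 × 10^3 cells/well grew 24 h, then were exposed to 0-500 µM final for 120 h (DMSO ≤0.1% final). MTT was read after 3 h, A570. Run three times in quadruplicate. IC50 from nonlinear regression; mean ± SE.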

The test system of experiment [2] is A2780. The experiment is described as follows: Inhibitory concentration against cisplatin-resistant A2780 human ovarian adenocarcinoma cell line. The class given is functional, cell-based. The essentials:
as §1

In the case of CARBOPLATIN, the pIC50 in experiment [1] is 5.12; in experiment [2] it was 3.91.
On to CISPLATIN, for which the pIC50 in experiment [1] was 5.86; in experiment [2], 4.35.
The matching figures for DICHLORO(ETHYLENEDIAMINE) PLATINUM (II): 5.26 and 3.93.
Regarding OXALIPLATIN, the pIC50 was 6.32 in experiment [1] and 5.18 in experiment [2].
